We go through one molecule from ChEMBL document CHEMBL1777776, “Identification of 2-mercaptohexanoic acids as dual inhibitors of 5-lipoxygenase and microsomal prostaglandin E₂ synthase-1” (Bioorg Med Chem, 2011).

In assay [1] the target is T1, Polyunsaturated fatty acid lipoxygenase ALOX12 (Homo sapiens) (UniProt P18054).
T1 sequence (whole entry): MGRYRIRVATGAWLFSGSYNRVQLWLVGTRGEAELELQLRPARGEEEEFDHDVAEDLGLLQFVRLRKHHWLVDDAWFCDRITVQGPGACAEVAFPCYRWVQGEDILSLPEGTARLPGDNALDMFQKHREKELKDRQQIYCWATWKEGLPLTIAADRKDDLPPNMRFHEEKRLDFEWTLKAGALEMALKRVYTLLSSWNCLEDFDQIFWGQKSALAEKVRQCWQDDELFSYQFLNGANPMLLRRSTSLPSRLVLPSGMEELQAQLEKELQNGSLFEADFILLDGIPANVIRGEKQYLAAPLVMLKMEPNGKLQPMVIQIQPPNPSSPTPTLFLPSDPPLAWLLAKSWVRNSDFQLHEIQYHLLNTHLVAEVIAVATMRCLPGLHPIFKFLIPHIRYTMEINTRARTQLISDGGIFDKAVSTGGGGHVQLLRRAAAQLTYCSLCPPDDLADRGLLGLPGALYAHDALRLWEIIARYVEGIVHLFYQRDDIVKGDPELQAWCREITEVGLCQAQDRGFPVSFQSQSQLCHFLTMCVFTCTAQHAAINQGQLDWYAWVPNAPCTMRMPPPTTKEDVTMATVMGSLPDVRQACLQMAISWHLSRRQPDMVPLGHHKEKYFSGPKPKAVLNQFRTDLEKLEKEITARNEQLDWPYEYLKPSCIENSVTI
Kind of assay: Inhibition of 12-lipoxygenase in A23187-stimulated human PMNL assessed as reduction of 12(S)-H(P)ETE formation up to 10 uM preincubated 15 mins by RP-HPLC analysis in presence of exogenous arachidonic acid. The essentials: (§1)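 Freshly isolated human PMNL (5 × 10⁶/ml PGC buffer: PBS pH 7.4, 1 mg/ml glucose, 1 mM CaCl₂) preincubated with compound 15 min at 37 °C. Stimulated with 2.5 µM A23187 plus exogenous AA for 10 min at 37 °C. Stopped with methanol, PGB₁ added as internal standard, lipoxygenase products analysed by HPLC. Mean of n = 3–5.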

The next assay addresses T2, Prostaglandin E synthase (Homo sapiens, UniProt O14684).
T2 sequence (O14684 whole entry): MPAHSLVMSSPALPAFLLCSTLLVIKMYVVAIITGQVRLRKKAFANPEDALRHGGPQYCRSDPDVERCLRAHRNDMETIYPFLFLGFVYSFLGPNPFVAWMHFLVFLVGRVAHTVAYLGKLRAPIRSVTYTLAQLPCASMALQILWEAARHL
Description: Inhibition of mPGES-1 in human IL-1beta-stimulated A549 cell microsomes assessed as reduction of PGE2 formation from PGH2 after 15 mins. Further details: species or system Microsome. In a few lines:
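Microsomes from A549 cells stimulated 72 h with IL-1β (1 ng/ml), diluted to 50 µg/ml in 0.1 M potassium phosphate pH 7.4 with 2.5 mM glutathione. Preincubated with compound (1% DMSO final) 15 min at 4 °C. Reaction started with 20 µM PGH₂, run 1 min at 4 °C, stopped with FeCl₂/citric acid containing 11β-PGE₂; PGE₂ quantified. Mean of n = 3–5.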

Assay [2] concerns the target T3, Prostaglandin G/H synthase 2 (Homo sapiens) (UniProt P35354).
T3 sequence (whole entry): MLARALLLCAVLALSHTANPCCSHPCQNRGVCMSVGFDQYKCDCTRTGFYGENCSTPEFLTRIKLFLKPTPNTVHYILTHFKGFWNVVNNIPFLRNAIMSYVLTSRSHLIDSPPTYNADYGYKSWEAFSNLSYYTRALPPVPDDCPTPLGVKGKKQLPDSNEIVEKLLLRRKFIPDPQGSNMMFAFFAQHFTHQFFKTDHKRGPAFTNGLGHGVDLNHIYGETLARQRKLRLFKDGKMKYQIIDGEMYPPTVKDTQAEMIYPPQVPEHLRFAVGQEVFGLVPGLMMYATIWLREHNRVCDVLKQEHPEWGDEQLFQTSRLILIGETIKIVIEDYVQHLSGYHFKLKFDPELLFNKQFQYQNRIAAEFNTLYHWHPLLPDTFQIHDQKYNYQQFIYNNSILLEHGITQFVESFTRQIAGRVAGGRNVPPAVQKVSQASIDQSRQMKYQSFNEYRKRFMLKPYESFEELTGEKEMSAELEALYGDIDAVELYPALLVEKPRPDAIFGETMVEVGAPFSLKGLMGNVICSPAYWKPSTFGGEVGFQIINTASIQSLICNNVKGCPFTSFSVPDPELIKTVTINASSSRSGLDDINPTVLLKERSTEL
Description: Inhibition of human recombinant COX2 assessed as residual activity at 10 uM after 5 mins. In a few lines:
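Ovine COX-1 (50 units) or human recombinant COX-2 (20 units) in 1 ml 100 mM Tris pH 8 with 5 mM glutathione, 5 µM haemoglobin and 100 µM EDTA. Preincubated with 10 µM compound 5 min at 4 °C, warmed 60 s at 37 °C. Started with AA (5 µM for COX-1, 2 µM for COX-2), run 5 min at 37 °C. 12-HHT extracted and analysed by HPLC. n = 3.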

In assay [3] the target is T4, Polyunsaturated fatty acid 5-lipoxygenase (Homo sapiens, UniProt P09917).
T4 sequence (P09917 whole entry): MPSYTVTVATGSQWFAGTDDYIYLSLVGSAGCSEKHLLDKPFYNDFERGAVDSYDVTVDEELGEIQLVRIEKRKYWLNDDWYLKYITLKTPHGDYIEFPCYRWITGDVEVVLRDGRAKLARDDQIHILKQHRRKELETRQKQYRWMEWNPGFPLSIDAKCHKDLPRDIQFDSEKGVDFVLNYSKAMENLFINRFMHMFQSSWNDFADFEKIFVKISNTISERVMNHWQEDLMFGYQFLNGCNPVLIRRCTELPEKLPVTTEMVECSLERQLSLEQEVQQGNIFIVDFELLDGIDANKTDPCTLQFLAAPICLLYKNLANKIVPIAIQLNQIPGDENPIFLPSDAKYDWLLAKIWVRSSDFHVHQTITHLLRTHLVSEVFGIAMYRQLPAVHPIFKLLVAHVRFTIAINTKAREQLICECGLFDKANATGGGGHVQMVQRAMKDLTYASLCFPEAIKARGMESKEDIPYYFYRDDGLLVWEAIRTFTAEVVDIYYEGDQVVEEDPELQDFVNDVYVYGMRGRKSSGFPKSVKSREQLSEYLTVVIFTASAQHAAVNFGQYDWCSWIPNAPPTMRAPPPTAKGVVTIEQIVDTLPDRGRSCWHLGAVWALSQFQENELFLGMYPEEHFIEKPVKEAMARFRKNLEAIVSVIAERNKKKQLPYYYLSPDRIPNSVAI
Description: Inhibition of 5-lipoxygenase in A23187-stimulated human PMNL assessed as enzyme product formation preincubated 15 mins by RP-HPLC analysis in presence of exogenous arachidonic acid. In a few lines: as §1

Calls of active or inactive are those of the source. No cut-off for these calls is given here.

Broadly, the IC50 is the midpoint of a concentration-inhibition curve.

On to `CCCCC(Sc1ccc(OCCCOc2ccc(-c3ccccc3)cc2)cc1)C(=O)O` (centres undefined), for which the inhibition result in assay [1] and in assay [2] was “inactive” in each case. Also, the figures for the IC50 (on Prostaglandin E synthase; in assay [3]) were 2.2 µM and 0.9 µM, respectively.
